# Laboratory results published in ChEMBL document CHEMBL1122978, “Structure-activity relationship of estrogens: receptor affinity and estrogen antagonist activity of certain (E)- and (Z)-1,2,3-triaryl-2-propen-1-ones” (J Med Chem, 1985).
# “And” between values parts separate entries of the source, which are not always exact repeats. Identical values can stand only once.
# Assays:
# [1] = molecular target: T1, Estrogen receptor (Mus musculus) (UniProt O08537+P19785)
# [2] = molecular target: T1, Estrogen receptor (Mus musculus); assay: In vivo anti-uterotrophic activity in mice following 1 ug estradiol i.p.; format: functional, organism-based; settings: in the assay text read “s.c.” for “i.p.”
# Procedure, shortened: (§1)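 Antiuterotrophic test in immature female Swiss mice, 21-23 days old, 8-12 g. Each animal received 100 μg compound s.c. in propylene glycol-0.9% saline (1:1) daily for 3 days, with 1 μg E2 given at a separate site. Controls got E2 plus vehicle. Uterine weights were taken 24 h after the last dose. Activity computed as 100 × (W_ET − W_C)/(W_E − W_C).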
# [3] = tested on: Estrogen receptor (Mus musculus); assay: Relative binding affinity calculated as the ratio of molar concentration of E2 and the triarylpropenones (TAP's) required to decrease [3H]E2 binding by 50%.
# [4] = molecular target: T1, Estrogen receptor (Mus musculus); assay: Percentage inhibition of uterotrophic effects of estradiol in vivo following 100 ug i.p.; format: functional, organism-based; settings: in the assay text read “s.c.” for “i.p.”
# Procedure, shortened: as §1
# [5] = molecular target: T1, Estrogen receptor (Mus musculus); assay: Uterotrophic activity as uterine weight gain in immature mice without E2 (number of animals); format: functional, tissue-based; settings: Uterus
# Procedure, shortened: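 Uterotrophic test in immature female Swiss mice, 21-23 days old, 8-12 g. Dosing was 100 μg/animal s.c. in propylene glycol-0.9% saline (1:1) on three consecutive days, and controls got vehicle alone. Uteri were weighed at autopsy 24 h after the last injection. Group sizes are given per compound.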
# [6] = molecular target: T2, Estrogen receptor (Rattus norvegicus) (UniProt P06211+Q62986); assay: Uterotrophic activity as uterine weight gain without E2 in rats; format: functional, tissue-based; settings: Uterus
# Procedure, shortened: (§2)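 Immature female Charles Foster rats, 21-23 days old, 25-40 g, were dosed s.c. at 0.5-1000 μg/rat in propylene glycol-0.9% saline (1:1) for 3 consecutive days. Rats were given the compound either alone or with 1 μg E2 at another site. Uterine weight was measured 24 h after the last injection and reported as mean ± SD of at least six animals.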
# [7] = molecular target: T2, Estrogen receptor (Rattus norvegicus); assay: Uterotrophic activity as uterine weight gain in rats with concomitant E2 treatment; format: functional, tissue-based; settings: Uterus
# Procedure, shortened: as §2
# T1 sequence (O08537 whole entry, looked up): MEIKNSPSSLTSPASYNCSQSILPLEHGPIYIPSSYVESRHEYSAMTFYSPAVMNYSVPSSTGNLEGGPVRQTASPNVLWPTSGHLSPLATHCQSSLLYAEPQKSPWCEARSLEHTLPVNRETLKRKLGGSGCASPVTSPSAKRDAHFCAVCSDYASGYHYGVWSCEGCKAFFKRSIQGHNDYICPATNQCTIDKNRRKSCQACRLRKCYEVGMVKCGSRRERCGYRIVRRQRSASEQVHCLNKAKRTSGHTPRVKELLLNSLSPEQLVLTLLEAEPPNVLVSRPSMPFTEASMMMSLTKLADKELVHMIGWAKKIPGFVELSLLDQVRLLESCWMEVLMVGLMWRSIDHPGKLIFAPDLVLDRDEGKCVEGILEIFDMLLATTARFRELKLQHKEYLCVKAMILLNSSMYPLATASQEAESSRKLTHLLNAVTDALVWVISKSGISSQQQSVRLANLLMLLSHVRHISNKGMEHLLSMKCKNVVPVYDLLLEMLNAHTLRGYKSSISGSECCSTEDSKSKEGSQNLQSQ
# T1 sequence (P19785 whole entry, looked up): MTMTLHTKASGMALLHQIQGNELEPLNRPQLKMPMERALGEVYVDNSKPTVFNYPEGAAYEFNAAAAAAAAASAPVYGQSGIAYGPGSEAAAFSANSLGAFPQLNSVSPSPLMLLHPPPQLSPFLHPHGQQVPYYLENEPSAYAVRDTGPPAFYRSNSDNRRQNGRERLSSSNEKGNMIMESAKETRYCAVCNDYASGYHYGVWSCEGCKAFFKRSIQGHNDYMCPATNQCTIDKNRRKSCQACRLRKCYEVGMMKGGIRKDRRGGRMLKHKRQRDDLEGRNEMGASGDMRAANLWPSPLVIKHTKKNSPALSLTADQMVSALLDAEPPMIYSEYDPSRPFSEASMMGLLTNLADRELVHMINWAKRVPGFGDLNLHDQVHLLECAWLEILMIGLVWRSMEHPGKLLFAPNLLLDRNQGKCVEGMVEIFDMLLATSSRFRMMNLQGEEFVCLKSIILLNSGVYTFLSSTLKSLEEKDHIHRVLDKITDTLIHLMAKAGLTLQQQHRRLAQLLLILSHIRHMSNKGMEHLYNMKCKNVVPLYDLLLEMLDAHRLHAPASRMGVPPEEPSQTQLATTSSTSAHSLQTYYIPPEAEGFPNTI
structure (smiles),measurement,setting,value
CC(=O)Oc1ccc(/C=C(/C(=O)c2ccc(OC(C)=O)cc2)c2ccccc2)cc1,Uterine weight,[1],14 mg
same,Uterine weight,[2],14 mg
same,RBA,[3],1.02
same,inhibition,[4],58%
COc1ccc(/C(=C\c2ccccc2)C(=O)c2ccccc2)cc1,Uterine weight,[1],4.7 mg
same,Uterine weight,[2],18.5 mg
same,RBA,[3],0.02
same,inhibition,[4],36%
O=C(/C(=C/c1ccccc1)c1ccccc1)c1ccc(O)cc1,Uterine weight,[5],9.7 mg
same,Uterine weight,[2],18.5 mg
same,RBA,[3],2.02
same,inhibition,[4],36%
COc1ccc(/C=C(/C(=O)c2ccccc2)c2ccccc2)cc1,Uterine weight,[1],4.3 mg
same,Uterine weight,[2],17.3 mg
same,RBA,[3],0.09
same,inhibition,[4],42%
O=C(/C(=C\c1ccccc1)c1ccccc1)c1ccc(O)cc1,Uterine weight,[1],3.2 mg
same,Uterine weight,[2],13.6 mg
same,RBA,[3],< 0.001
same,inhibition,[4],60%
O=C(/C(=C\c1ccc(O)cc1)c1ccc(O)cc1)c1ccccc1,Uterine weight,[1],5.6 mg
same,Uterine weight,[2],16.5 mg
same,RBA,[3],0.48
same,inhibition,[4],47%
O=C(/C(=C\c1ccccc1)c1ccccc1)c1ccccc1,Uterine weight,[1],3 mg
same,Uterine weight,[2],15.3 mg
same,RBA,[3],< 0.001
same,inhibition,[4],51%
CC(=O)Oc1ccc(/C=C(/C(=O)c2ccccc2)c2ccccc2)cc1,Uterine weight,[1],5.9 mg
same,Uterine weight,[2],17.3 mg
same,RBA,[3],0.42
same,inhibition,[4],42%
CC(=O)Oc1ccc(/C(=C/c2ccccc2)C(=O)c2ccccc2)cc1,Uterine weight,[1],4.5 mg
same,Uterine weight,[2],17.8 mg
same,RBA,[3],0.24
same,inhibition,[4],39%
COc1ccc(/C=C(\C(=O)c2ccccc2)c2ccccc2)cc1,Uterine weight,[1],4.6 mg
same,Uterine weight,[2],15.3 mg
same,RBA,[3],< 0.001
same,inhibition,[4],52%
O=C(/C(=C/c1ccccc1)c1ccccc1)c1ccccc1,Uterine weight,[1],4.4 mg
same,Uterine weight,[2],15.4 mg
same,RBA,[3],0.012
same,inhibition,[4],51%
O=C(/C(=C\c1ccccc1)c1ccc(O)cc1)c1ccc(O)cc1,Uterine weight,[1],4.1 mg
same,Uterine weight,[2],14.7 mg
same,RBA,[3],4.75
same,inhibition,[4],55%
COc1ccc(C(=O)/C(=C/c2ccccc2)c2ccccc2)cc1,Uterine weight,[1],5 mg
same,Uterine weight,[2],20.2 mg
same,RBA,[3],< 0.001
same,inhibition,[4],27%
O=C(/C(=C/c1ccc(O)cc1)c1ccc(O)cc1)c1ccc(O)cc1,Uterine weight,[1],4.4 mg and 12 mg
same,Uterine weight,[6],20.5 mg [middle of 5 runs]
same,Uterine weight,[7],53.6 mg [middle of 5 runs]
same,RBA,[3],0.55
same,inhibition,[4],69%
O=C(/C(=C/c1ccccc1)c1ccc(O)cc1)c1ccccc1,Uterine weight,[1],2.9 mg
same,Uterine weight,[2],18.4 mg
same,RBA,[3],0.28
same,inhibition,[4],36%
O=C(/C(=C\c1ccc(O)cc1)c1ccccc1)c1ccc(O)cc1,Uterine weight,[1],3.4 mg
same,Uterine weight,[2],22.3 mg
same,RBA,[3],0.4
same,inhibition,[4],16%
O=C(/C(=C\c1ccccc1)c1ccccc1)c1ccc(OCCN2CCCC2)cc1,RBA,[3],0.002
O=C(/C(=C/c1ccccc1)c1ccccc1)c1ccc(OCCN2CCCC2)cc1,RBA,[3],0.025
O=C(/C(=C/c1ccccc1)c1ccc(O)cc1)c1ccc(O)cc1,Uterine weight,[1],6.8 mg
same,Uterine weight,[2],21.9 mg
same,RBA,[3],0.37
same,inhibition,[4],18%
COc1ccc(C(=O)/C(=C\c2ccccc2)c2ccccc2)cc1,Uterine weight,[1],4.8 mg
same,Uterine weight,[2],16 mg
same,RBA,[3],< 0.001
same,inhibition,[4],48%
O=C(/C(=C/c1ccc(O)cc1)c1ccc(O)cc1)c1ccccc1,Uterine weight,[1],5.5 mg
same,Uterine weight,[2],16.9 mg
same,RBA,[3],0.57
same,inhibition,[4],44%
O=C(/C(=C/c1ccc(O)cc1)c1ccccc1)c1ccccc1,Uterine weight,[1],5 mg
same,Uterine weight,[2],14 mg
same,RBA,[3],0.22
same,inhibition,[4],58%
CC(=O)Oc1ccc(/C(=C\c2ccccc2)C(=O)c2ccccc2)cc1,Uterine weight,[1],4.2 mg
same,Uterine weight,[2],21.5 mg
same,RBA,[3],0.28
same,inhibition,[4],20%
COc1ccc(/C(=C/c2ccccc2)C(=O)c2ccccc2)cc1,Uterine weight,[1],3.5 mg
same,Uterine weight,[2],15.3 mg
same,RBA,[3],< 0.001
same,inhibition,[4],52%
